Test results: ChEMBL document CHEMBL4311953, “Targeting DNA Repair in Tumor Cells via Inhibition of ERCC1-XPF” (J Med Chem, 2019)
Calls of active or inactive are those of the source. No cut-off for these calls is given here.

Experiments:
[1] = target: T1, DNA excision repair protein ERCC-1/DNA repair endonuclease XPF (Homo sapiens) (UniProt P07992+Q92889); assay: Inhibition of human His6-tagged ERCC1-XPF endonuclease activity expressed in Escherichia coli BL21 (DE3) at 8 uM using [6-FAM-5'-CAGCGCTCGG(20T)CCGAGCGCTG-3'-dabcyl] as substrate measured for 12 mins by fluorescence assay
How it was run: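 Real-time incision of 100 nM 6-FAM/dabcyl stem-loop substrate by 25 ng recombinant ERCC1-XPF in 50 mM Tris-Cl pH 8, 20 mM NaCl, 0.5 mM DTT, 0.75 mM MnCl₂ at 25°C; fluorescence (ex 485/em 520 nm) read for 12 min.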

[2] = target: T1, DNA excision repair protein ERCC-1/DNA repair endonuclease XPF (Homo sapiens); assay: Binding affinity to human His6-tagged ERCC1-XPF expressed in Escherichia coli BL21 (DE3) assessed as tryptophan fluorescence quenching at 2 uM by spectrofluorimetric method relative to control
How it was run: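 Intrinsic tryptophan fluorescence of purified ERCC1-XPF (13–20 nM) with 2 μM ligand added from stock, protein dilution kept below 3%; excitation 295 nm, quenching read at 330 nm, room temperature.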

[3] = target: T1, DNA excision repair protein ERCC-1/DNA repair endonuclease XPF (Homo sapiens); assay: (§1) Inhibition of ERCC1-XPF-mediated nucleotide excision repair in human HCT116 cells assessed as reduction in removal of UV-induced cyclobutane pyrimidine dimer at 2 uM incubated for 1 hr prior to compound washout followed by 8 J/m2 UV irradiation and subsequent compound addition and measured after 24 hrs by DAPI staining-based immunofluorescence assay; assay type: cell-based
How it was run: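 HCT-116 cells on coverslips pretreated 1 h with compound, then 8 J/m² UV-C (254 nm) and re-fed medium with compound; incubated at 37°C up to 24 h. Methanol-fixed, HCl-denatured cells stained with anti-thymine dimer antibody and fluorescent secondary, DAPI mounted. Intensity quantified from 50 random cells per treatment; Student's t-test.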

[4] = Stability of the compound in human liver microsomes; assay type: ADME, Microsome
[5] = Efflux ratio of permeability in human Caco2 cells; assay type: ADME, cell-based; settings: Caco-2
Cytochrome P450 1A2 = target: T2, Cytochrome P450 1A2 (Homo sapiens, UniProt P05177); assay: Inhibition of CYP1A2 (unknown origin); assay type: ADME
T2 sequence (P05177 whole entry): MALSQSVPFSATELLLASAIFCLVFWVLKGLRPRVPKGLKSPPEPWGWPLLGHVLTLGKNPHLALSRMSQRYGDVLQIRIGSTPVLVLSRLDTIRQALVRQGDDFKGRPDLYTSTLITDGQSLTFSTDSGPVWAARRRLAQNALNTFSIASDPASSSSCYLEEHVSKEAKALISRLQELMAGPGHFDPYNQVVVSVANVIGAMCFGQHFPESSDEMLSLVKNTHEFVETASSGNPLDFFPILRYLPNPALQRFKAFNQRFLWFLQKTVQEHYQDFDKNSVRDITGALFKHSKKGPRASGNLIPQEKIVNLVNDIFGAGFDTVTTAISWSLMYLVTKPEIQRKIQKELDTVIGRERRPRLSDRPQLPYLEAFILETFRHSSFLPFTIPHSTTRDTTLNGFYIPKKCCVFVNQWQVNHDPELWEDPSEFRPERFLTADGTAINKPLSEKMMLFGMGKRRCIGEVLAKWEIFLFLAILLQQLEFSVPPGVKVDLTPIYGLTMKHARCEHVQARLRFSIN

Cytochrome P450 2C9 = Cytochrome P450 2C9 (Homo sapiens, UniProt P11712); assay: Inhibition of CYP2C9 (unknown origin); assay type: ADME
Cytochrome P450 2C19 = Cytochrome P450 2C19 (Homo sapiens, UniProt P33261); assay: Inhibition of CYP2C19 (unknown origin); assay type: ADME
Cytochrome P450 2D6 = Cytochrome P450 2D6 (Homo sapiens, UniProt P10635); assay: Inhibition of CYP2D6 (unknown origin); assay type: ADME
Cytochrome P450 3A4 = Cytochrome P450 3A4 (Homo sapiens, UniProt P08684); assay: Inhibition of CYP3A4 (unknown origin) using midazolam as substrate; assay type: ADME
[6] = Protein binding in serum (unknown origin); assay type: ADME, cell-free
[7] = target: T3, DNA excision repair protein ERCC-1/DNA repair endonuclease XPF (Homo sapiens, UniProt P07992+Q92889)
T3 sequence (P07992 whole entry): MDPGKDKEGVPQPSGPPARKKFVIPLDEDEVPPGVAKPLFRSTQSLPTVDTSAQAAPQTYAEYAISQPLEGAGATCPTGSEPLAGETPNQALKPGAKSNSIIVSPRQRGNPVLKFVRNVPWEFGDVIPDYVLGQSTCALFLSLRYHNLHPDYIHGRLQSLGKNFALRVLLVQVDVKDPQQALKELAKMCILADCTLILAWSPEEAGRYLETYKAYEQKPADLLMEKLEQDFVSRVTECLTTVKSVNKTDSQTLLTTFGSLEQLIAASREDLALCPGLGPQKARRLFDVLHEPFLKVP
T3 sequence (Q92889 whole entry): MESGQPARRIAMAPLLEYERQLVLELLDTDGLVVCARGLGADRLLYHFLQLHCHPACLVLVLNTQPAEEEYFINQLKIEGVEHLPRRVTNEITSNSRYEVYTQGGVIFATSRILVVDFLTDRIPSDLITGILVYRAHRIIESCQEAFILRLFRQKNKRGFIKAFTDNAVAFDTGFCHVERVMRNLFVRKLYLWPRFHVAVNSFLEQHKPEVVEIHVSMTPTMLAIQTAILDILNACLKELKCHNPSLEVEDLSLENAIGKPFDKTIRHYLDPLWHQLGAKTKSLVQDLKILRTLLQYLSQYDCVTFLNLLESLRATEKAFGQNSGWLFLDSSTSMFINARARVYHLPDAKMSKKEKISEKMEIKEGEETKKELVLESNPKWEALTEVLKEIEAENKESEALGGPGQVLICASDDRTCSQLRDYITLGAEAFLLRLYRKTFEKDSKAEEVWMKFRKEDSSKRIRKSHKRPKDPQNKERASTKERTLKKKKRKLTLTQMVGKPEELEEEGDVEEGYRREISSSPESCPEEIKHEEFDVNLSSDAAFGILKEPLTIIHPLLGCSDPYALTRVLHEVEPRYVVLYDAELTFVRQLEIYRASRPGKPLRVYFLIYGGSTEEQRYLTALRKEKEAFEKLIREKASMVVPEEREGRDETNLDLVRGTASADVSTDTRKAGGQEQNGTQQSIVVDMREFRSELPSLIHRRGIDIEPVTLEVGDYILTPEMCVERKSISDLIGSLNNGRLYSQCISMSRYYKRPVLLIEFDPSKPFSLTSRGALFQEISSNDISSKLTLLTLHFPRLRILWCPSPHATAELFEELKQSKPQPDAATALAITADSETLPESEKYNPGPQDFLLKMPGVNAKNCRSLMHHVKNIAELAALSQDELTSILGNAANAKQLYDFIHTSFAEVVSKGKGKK

[8] = target: T1, DNA excision repair protein ERCC-1/DNA repair endonuclease XPF (Homo sapiens); assay: Time dependent inhibition of human His6-tagged ERCC1-XPF endonuclease activity expressed in Escherichia coli BL21 (DE3) at 3 uM using [6-FAM-5'-CAGCGCTCGG(20T)CCGAGCGCTG-3'-dabcyl] as substrate in presence of 5 to 10% DMSO by fluorescence assay
How it was run: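 ERCC1-XPF preincubated with 3 μM compound in 10% or 5% DMSO; reactions started at T0 with substrate, or at T12 […]. Same stem-loop incision read-out (ex 485/em 520) in Tris-Cl pH 8, MnCl2 buffer at 25°C.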

[9] = Binding affinity to 6-FAM-5'-CAGCGCTCGG(20T)CCGAGCGCTG-3'-dabcyl DNA (unknown origin) by spectrofluorimetric method
How it was run: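 FAM/dabcyl-labelled stem-loop DNA substrate excited at 490 nm, emission at 520 nm followed as a function of ligand concentration; Kd obtained by nonlinear regression assuming unimodal binding.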

[10] = target: T1, DNA excision repair protein ERCC-1/DNA repair endonuclease XPF (Homo sapiens); assay: Binding affinity to human N-terminal His6-tagged RED-tris-NTA labelled ERCC1 (96 to 297 residues)-XPF (667 to 916 residues) expressed in Escherichia coli BL21 (DE3) at 10 uM measured after 20 mins by microscale thermophoresis assay
How it was run: (§2)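 Truncated His-tagged dERCC1 (96-297) and dXPF (667-916) from BL21(DE3), labelled with RED-tris-NTA, at 20 nM singly or as equimolar dimer in 20 mM HEPES pH 7.4, 50 mM NaCl, 1 mM DTT, 2 mM MgCl2, 5% glycerol, 0.01% CHAPS; 10 μM compound or DMSO, 20 min room temperature; MST at high power, 670 nm emission.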

[11] = Binding affinity to RED-tris-NTA at 10 uM measured after 20 mins by microscale thermophoresis assay; how it was run: as §2
[12] = target: T1, DNA excision repair protein ERCC-1/DNA repair endonuclease XPF (Homo sapiens); assay: as §1, with “dimer by measuring cyclobutane pyrimidine dimer level” for “dimer”, “assay (reference value: 80%)” for “assay”; assay type: cell-based; parameters: scale not given: the % may be the effect or the level left
How it was run: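 HCT-116 cells on coverslips, 1 h compound pretreatment, 8 J/m² UV-C (254 nm), then fresh medium with compound at 37°C up to 24 h. Fixed, HCl-denatured, stained with anti-thymine dimer antibody plus fluorescent secondary, DAPI mount. Intensity from 50 random cells per treatment, normalized; Student's t-test.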

HCT-116 [13] = assay: Phototoxicity against human HCT116 cells assessed as reduction in colony formation at 2 uM incubated for 1 hr prior to compound washout followed by 254 nm UV irradiation and subsequent compound addition measured after 10 days by crystal violet staining-based assay; assay type: functional, cell-based
How it was run: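 HCT-116 cells plated in triplicate (100-800 cells), attached overnight, treated 1 h with 1 or 2 μM compound, exposed to 0-10 J/m² 254 nm UV-C, then grown 10 days with inhibitor at 37°C, 5% CO₂. Crystal violet stained colonies counted; plating efficiency and surviving fraction calculated; three independent sets.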

HCT-116 [14] = assay: (§3) Potentiation of cyclophosphamide-induced cytotoxicity against human HCT116 cells assessed as reduction in colony formation at 2 uM incubated for 4 hrs prior to 50 uM cyclophosphamide addition for 24 hrs followed by compound washout and subsequent compound redosing and measured after 8 days by crystal violet staining-based assay; assay type: functional, cell-based
How it was run: (§4)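 HCT-116 cells plated in triplicate, attached overnight, pretreated 4 h with 1 or 2 μM compound, then cyclophosphamide (0-300 μM) added for 24 h; medium replaced with compound alone and incubated 8 more days at 37°C, 5% CO₂. Crystal violet colonies counted, surviving fraction calculated; three independent sets, Student's t-test.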

HCT-116 [15] = assay: as §3, with “300” for “50”; assay type: functional; parameters: scale not given: the % may be the effect or the level left; how it was run: as §4
HCT-116 [16] = assay: as §3, with “human XPF-knockout” for “human”; assay type: functional, cell-based
HCT-116 [17] = assay: as §3, with “human XPF-knockout” for “human”, “300” for “50”; assay type: functional; parameters: scale not given: the % may be the effect or the level left
HCT-116 [18] = assay: Cytotoxicity against human HCT116 cells assessed as reduction in colony formation at 1 to 2 uM; settings: hct-116, 2 µM

Cytochrome P450 2C19, sequence (P33261 whole entry): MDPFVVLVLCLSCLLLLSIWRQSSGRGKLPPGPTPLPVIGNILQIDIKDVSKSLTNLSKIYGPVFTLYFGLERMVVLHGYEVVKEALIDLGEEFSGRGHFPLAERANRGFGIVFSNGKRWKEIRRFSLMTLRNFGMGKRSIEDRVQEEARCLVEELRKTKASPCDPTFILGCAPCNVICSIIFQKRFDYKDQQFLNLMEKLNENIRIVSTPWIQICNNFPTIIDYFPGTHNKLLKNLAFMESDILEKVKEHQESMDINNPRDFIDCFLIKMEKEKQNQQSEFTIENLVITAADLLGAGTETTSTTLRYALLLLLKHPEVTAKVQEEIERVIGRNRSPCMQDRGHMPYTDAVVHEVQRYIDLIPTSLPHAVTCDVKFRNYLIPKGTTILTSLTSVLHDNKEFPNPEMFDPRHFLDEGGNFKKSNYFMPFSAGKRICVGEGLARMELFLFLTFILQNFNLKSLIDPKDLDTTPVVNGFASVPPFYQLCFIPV
Cytochrome P450 3A4, sequence (P08684 whole entry): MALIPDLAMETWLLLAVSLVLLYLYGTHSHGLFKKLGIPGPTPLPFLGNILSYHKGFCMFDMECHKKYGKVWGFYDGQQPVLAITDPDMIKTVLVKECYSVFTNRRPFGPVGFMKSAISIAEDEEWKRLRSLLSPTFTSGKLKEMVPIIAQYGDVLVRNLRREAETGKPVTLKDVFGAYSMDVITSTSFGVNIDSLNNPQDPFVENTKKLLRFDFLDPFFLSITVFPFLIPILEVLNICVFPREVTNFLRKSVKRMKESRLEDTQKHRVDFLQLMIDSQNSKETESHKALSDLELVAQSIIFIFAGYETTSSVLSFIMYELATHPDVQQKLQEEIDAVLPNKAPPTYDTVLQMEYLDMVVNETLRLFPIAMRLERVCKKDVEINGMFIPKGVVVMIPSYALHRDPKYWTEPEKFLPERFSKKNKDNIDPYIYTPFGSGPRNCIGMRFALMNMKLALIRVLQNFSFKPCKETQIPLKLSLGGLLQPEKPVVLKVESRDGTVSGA
Cytochrome P450 2C9, sequence (P11712 whole entry): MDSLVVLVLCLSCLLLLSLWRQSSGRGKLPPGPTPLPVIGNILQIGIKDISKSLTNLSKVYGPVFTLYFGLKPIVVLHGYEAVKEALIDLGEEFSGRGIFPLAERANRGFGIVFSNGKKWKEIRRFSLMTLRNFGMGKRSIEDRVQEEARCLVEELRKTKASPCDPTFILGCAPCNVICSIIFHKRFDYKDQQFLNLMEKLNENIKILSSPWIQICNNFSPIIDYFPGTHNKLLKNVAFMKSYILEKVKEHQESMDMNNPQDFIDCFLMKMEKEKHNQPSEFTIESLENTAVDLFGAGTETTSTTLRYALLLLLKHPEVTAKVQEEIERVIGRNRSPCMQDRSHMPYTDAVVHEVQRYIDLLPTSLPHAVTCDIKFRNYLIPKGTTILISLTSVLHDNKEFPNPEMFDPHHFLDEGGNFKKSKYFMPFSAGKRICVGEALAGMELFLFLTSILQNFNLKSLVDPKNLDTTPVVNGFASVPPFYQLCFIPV
Cytochrome P450 2D6, sequence (P10635 whole entry): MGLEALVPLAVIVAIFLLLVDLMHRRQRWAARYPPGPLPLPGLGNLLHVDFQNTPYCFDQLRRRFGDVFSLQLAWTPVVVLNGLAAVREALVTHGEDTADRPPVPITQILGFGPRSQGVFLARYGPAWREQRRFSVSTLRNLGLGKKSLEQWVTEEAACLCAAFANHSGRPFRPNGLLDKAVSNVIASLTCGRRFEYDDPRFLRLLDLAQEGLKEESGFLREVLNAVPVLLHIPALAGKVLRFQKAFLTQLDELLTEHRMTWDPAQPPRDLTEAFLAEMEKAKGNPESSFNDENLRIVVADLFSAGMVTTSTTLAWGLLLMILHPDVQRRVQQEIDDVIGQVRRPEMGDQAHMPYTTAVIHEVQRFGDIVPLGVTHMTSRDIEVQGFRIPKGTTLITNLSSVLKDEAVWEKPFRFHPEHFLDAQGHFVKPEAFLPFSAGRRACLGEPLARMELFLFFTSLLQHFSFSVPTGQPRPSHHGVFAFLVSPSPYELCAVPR

With `COc1ccc2nc3cc(Cl)ccc3c(Nc3ccc(O)c(CN4CCN(C5CCCCC5)CC4)c3)c2c1` the inhibition [1] was “Active”.
With `COc1ccc2nc3cc(Cl)ccc3c(Nc3ccc(O)c(CN4CCN(c5ccc(Cl)c(Cl)c5)CC4)c3)c2c1` the Activity [2] was 3% and the inhibition [3] was “inactive”.
For `COc1ccc2nc3cc(Cl)ccc3c(Nc3ccc(O)c(CN4CCN(C)CC4)c3)c2c1`, the inhibition [1] was “Active”, the Stability [4] was “Unstable” and the efflux ratio [5] was 11.2. It also gave an IC50 (Cytochrome P450 1A2) of 10 to 50 µM, an IC50 (Cytochrome P450 2C9) of 10 to 50 µM and an IC50 (Cytochrome P450 2C19) of 10 to 50 µM. The IC50 (Cytochrome P450 2D6) was 1000 to 10000 nM, the IC50 (Cytochrome P450 3A4) was 1000 to 10000 nM and the PB [6] was “Active”. For the same molecule, the IC50 [7] was 1860 nM.
For `COc1ccc2nc3cc(Cl)ccc3c(Nc3ccc(O)c(CN4CCN(CCN(C)C)CC4)c3)c2c1`, the inhibition [1] was “Active”, the TDI [8] was “Active” and the Activity [2] was 23%. The Kd [9] was 2100 nM, the Activity [10] was “Active” and the Activity [11] was “inactive”. For the same molecule, the Activity [12] was 60%, the Activity (HCT-116 [13]) was “Active” and the Activity (HCT-116 [14]) was “Active”. For the same molecule, the Activity (HCT-116 [15]) was 100%, the Activity (HCT-116 [16]) was “Active” and the Activity (HCT-116 [17]) was 100%. The IC50 (Cytochrome P450 2C9) was > 1 µM, the IC50 (Cytochrome P450 2C19) was > 1 µM and the IC50 (Cytochrome P450 2D6) was > 1000 nM. The IC50 (Cytochrome P450 3A4) was > 1000 nM, the PB [6] was “Active” and the Activity (HCT-116 [18]) was “Non-Toxic”.
